Shown is part of a subset that was picked to be rich in hits.
NOD2-RIPK2 inh: NOD2-RIPK2 protein interaction inhibition; O43353; inhibition, % at 4.98 µM; 360,000 tested, 0.38% active; CHO BLA complementation NOD2-RIPK2, CCF4 ratio; AID 624267; in the data active = inhibition above about 21%;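 also: 0% = vehicle only and 100% = reference blocker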
Target sequence (O43353 whole entry, looked up): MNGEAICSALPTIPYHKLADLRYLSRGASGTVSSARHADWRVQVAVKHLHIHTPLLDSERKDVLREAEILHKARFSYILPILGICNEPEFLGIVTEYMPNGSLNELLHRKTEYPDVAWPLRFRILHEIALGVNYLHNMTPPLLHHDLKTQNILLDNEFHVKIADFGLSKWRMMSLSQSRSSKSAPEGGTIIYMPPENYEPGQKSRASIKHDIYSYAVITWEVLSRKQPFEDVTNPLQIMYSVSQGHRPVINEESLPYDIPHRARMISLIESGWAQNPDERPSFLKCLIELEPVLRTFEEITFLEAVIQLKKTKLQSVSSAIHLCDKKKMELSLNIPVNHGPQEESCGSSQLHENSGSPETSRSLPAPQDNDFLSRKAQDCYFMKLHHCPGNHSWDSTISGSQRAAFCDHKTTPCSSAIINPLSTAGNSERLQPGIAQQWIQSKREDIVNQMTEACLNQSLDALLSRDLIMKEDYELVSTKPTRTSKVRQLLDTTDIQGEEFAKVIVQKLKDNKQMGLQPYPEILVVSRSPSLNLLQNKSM
CHOP inhibitor: blocks CHOP induction under ER stress. 220,000 tested, 3.8% active. inhibition, % at 10 µM. CHO-K1 CHOP-promoter luciferase, tunicamycin-induced, 15-18 h. AID 2732;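 active = compounds that reduced the stress-induced luciferase reporter signal by more than about 70% of percent inhibition, limit read from the data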;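 also: 0% = tunicamycin plus vehicle and 100% = wells without tunicamycin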
TLR9-MyD88 inh: inhibitors of human TLR9-MyD88 binding; Q9NR96+Q99836; CHO BLA complementation TLR9-MyD88, CCF4 FRET ratio; inhibition, % at 4.98 µM; 340,000 tested, 0.21% active; AID 504734;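 active = inhibition above the mean over all tested compounds plus 3 SD, cut at about 21% in these data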;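 also: 0% = DMSO only wells and 100% = clavulanate BLA inhibitor control wells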
UPR XBP1 act: activators of adaptive arm of unfolded protein response (XBP1) | CHO-XBP1 luciferase reporter, IRE1-XBP1 UPR activation, luminescence; percent of tunicamycin response, DMSO as zero | 330,000 tested, 0.33% active | AID 463104 | activation, % at 20 µM;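 active = versus positive control, 20 µM dose yields 30% or more activation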;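 also: 100% = tunicamycin at 10 µg/mL and 0% = DMSO only wells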
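Material: CHO cell line with stable XBP1 luciferase reporter; buffer or medium: F12 medium containing 10% fetal bovine serum; compound: single point, 20 µM final compound, 1% DMSO; incubation: 6 h treatment, 37 °C; measured by: glow luminescence from Steady-Glo reagent; evaluation: activation, % of tunicamycin; control set: tunicamycin high, DMSO low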
CHOP UPR activ: apoptotic UPR (CHOP) activation | CHO-CHOP luciferase reporter, luminescence; percent of tunicamycin response over DMSO baseline | activation, % at 10 µM | 330,000 tested, 0.34% active;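 active = at 10 µM dose, activation of 40% or more, normalized to positive control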;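 also: 100% = tunicamycin at 10 µg/mL and 0% = DMSO alone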
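System: CHO-CHOP luciferase reporter cell line | Buffer or medium: F12 medium containing 10% fetal bovine serum | Doses: One dose, 10 µM in 0.5% DMSO | Times: 6 h compound exposure at 37 °C after overnight seeding | Signal: Luciferase luminescence | Read-out: % activation vs tunicamycin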
TLR4-MyD88 BLA: blocks binding of human TLR4 to MyD88. inhibition, % at 8.4 µM. HeLa CL3-4 TLR4/MyD88 BLA complementation, FRET ratio. 200,000 tested, 0.18% active. O00206+Q99836; in the data active = inhibition above about 25%;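 also: 0% = vehicle and 100% = reference inhibitor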
CHOP confirm: confirmation of CHOP induction inhibitors; inhibition, % at 10 µM; 2,100 tested, 45% active; CHO-CHOP promoter luciferase reporter, tunicamycin-induced, luminescence; shares compounds with CHOP inhibitor; AID 504437;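 active = mean of three repeat readings of reporter signal inhibition above a set limit, cut at about 70% in these data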;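 also: 0% = tunicamycin plus vehicle and 100% = wells lacking tunicamycin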
* hit, by the source's call; . = not tested or not shown.

SMILES	NOD2-RIPK2 inh	CHOP inhibitor	TLR9-MyD88 inh	UPR XBP1 act	CHOP UPR activ	TLR4-MyD88 BLA	CHOP confirm
CCCCCCCOC(=O)c1nc(Cl)c(Cl)c(N)c1Cl	2.7	98.7*	-5.4	0.8	0.7	2.2	54.6
CC1(C)C(=O)NCCN1C(=O)CC1C(=O)NCCN1Cc1cccc(C(F)(F)F)c1 (centres undefined)	-2.7	.	2.5	-7.4	-0.8	.	.
O=C(CCn1cccc1)NCc1ccc(Cl)cc1	2.7	39.6	-3.5	-2.3	-0.7	-4.9	.
C#CCOc1ccc(Cl)cc1/C=N/O	-3.0	18.0	1.7	2.1	0.3	3.5	.
COc1cc(C2CC(=O)c3c(ccc4ccccc34)N2)ccc1O (centres undefined)	-11.0	21.2	-9.1	0.0	-1.6	-1.0	.
CC(C)Oc1cccc(C(=O)Nc2nnc([C@H]3C[C@H](O)[C@@H](CO)O3)s2)c1	5.2	.	.	.	.	.	.
Cc1ccc(C(C(=O)NCc2ccco2)N(C(=O)CNC(=O)c2cccs2)c2c(C)cccc2C)cc1 (centres undefined)	-11.3	100.7*	0.6	18.7	4.6	-1.2	80.4*
C#CC(=O)N(c1cccc(OC)c1)C(C(=O)NC1CCCC1)c1cccs1 (centres undefined)	10.4	108.0*	5.7	-10.6	-10.0	17.8	119.3*
C/C(=N\N=C(/N)SC1CC(=O)N(c2ccc(Cl)c(Cl)c2)C1=O)c1cccs1 (centres undefined)	-4.6	109.9*	-0.4	-0.5	-0.4	1.0	18.6
Cc1ccc(CNC(=O)COC(=O)c2nc(-c3ccccc3)oc2C)cc1	-8.7	.	4.1	-0.3	0.7	.	.
CCOc1cc(/C=N/NC(=O)COc2cccc(C)c2)ccc1OC(=O)c1cccs1	0.3	106.2*	2.1	7.9	3.8	-0.8	94.2*
O=C(Cn1cc(C(F)(F)F)ccc1=O)N/N=C/c1ccc(Cl)cc1	-5.6	-17.9	-3.9	0.3	-1.2	7.6	.
CCOc1ccc(NC(=O)c2ccccc2NC(=O)CN(C)CC(=O)Nc2ccc(C)cc2)cc1	-6.7	107.0*	-9.9	5.0	1.0	-16.8	53.4
CCCCn1c(SCc2nc(N)nc(N3CCCCC3)n2)nc2c1c(=O)n(C)c(=O)n2C	-4.0	98.0*	4.2	0.5	-1.1	-2.1	19.5
CCN(CC)S(=O)(=O)c1ccc(NC(=O)CO/N=C(\N)c2ccccc2)cc1	1.5	.	-2.2	0.8	0.7	.	.
Cc1ccc(C)c(NC(=S)NC(NC(=O)N(C)C)C(Cl)(Cl)Cl)c1 (centres undefined)	1.9	-16.5	-1.9	-3.1	-1.1	9.5	.
Cc1ccc(S(=O)(=O)CC#CCOC(=O)c2ccc([N+](=O)[O-])cc2)cc1	.	106.9*	.	-0.8	-0.1	-3.6	107.7*
NS(=O)(=O)c1ccc(N2N=C(c3ccccc3)CC2c2ccc(F)cc2)cc1 (centres undefined)	0.3	104.7*	-42.6	-0.4	-2.4	-31.9	-25.6
O=C(CNC(=O)c1cn2ccccc2n1)Nc1ccc(F)c(F)c1	-3.4	.	1.1	0.8	3.0	.	.
CNC(=O)OC1CC2CC1[C@H]1CCCCN1C2=O (some centres undefined)	-7.1	.	.	.	.	.	.
COc1ccc(C(=O)Nc2ccc(C3CC3(Cl)Cl)cc2)cc1 (centres undefined)	4.7	6.7	6.1	0.5	0.2	-5.2	.
O=C(CN1C(=O)NC2(CCCCC2)C1=O)N1CCN(c2ncccn2)CC1	5.1	.	-1.3	1.6	1.1	.	.
CC1(C)CC(=O)c2sc(NC(=O)c3ccc4ncsc4c3)nc2C1	3.3	-15.3	0.0	2.6	2.3	-1.1	.
O=C(NCc1ccccc1Cl)C1CCC(CNc2nc(=S)[nH]c3ccccc23)CC1 (centres undefined)	2.4	98.1*	-6.7	4.3	-2.2	4.6	15.7
O=C(CCCOc1ccc(Cl)cc1Cl)N/N=C\C1CCCCC1	-10.1	104.9*	-2.4	-1.0	0.9	5.2	83.2*
SMILES	NOD2-RIPK2 inh	CHOP inhibitor	TLR9-MyD88 inh	UPR XBP1 act	CHOP UPR activ	TLR4-MyD88 BLA	CHOP confirm
COc1ccc(Cn2c(-c3ccc(OC)cc3)nc3c(c(=O)c4ccccc4n3C)c2=O)cc1	.	29.1	.	3.3	2.3	-15.8	.
Clc1ccc(-n2ncc3c(NCc4ccc5c(c4)OCO5)ncnc32)cc1	-0.7	103.9*	-1.6	-3.5	-0.8	5.9	39.4
Nc1ncnc(Sc2ncccn2)c1[N+](=O)[O-]	1.2	104.5*	-4.1	.	.	-4.7	44.8
CCC(NC(=O)Nc1nnc(C(F)(F)F)s1)(C(F)(F)F)C(F)(F)F	-5.5	103.1*	-5.0	-1.2	8.6	18.8	115.2*
Cc1cccc(CS(=O)(=O)Cc2ccc(C(=O)NC(C)c3ccccc3)o2)c1 (centres undefined)	2.4	.	-3.4	-1.1	1.1	.	.
CCN(CC(=O)Nc1ccc(NC(C)=O)cc1)C(=O)c1ccccc1CCc1ccccc1	-10.3	.	-0.9	-3.2	-0.8	.	.
N#Cc1c(N)nc(-c2ccccc2)nc1-c1ccccc1	-15.4	106.7*	-0.9	5.1	0.0	3.1	20.7
Nn1c(Nc2ccccc2)nc2sc3c(c2c1=O)CCC3	1.6	96.5*	5.2	.	.	10.3	45.2
O=C(COc1ccc(Cl)cc1)NCCSCc1ccccc1Cl	3.4	20.5	-5.8	-1.4	-0.2	-6.3	.
COc1cc(-n2nnnc2SCC(=O)N2CCN(c3ccc(F)cc3)CC2)c(OC)cc1Cl	5.8	98.3*	-10.3	.	.	-1.3	49.3
O=C(CN1CCN(c2ncc(C(F)(F)F)cc2Cl)CC1)NCCNc1ncc(C(F)(F)F)cc1Cl	-5.5	101.1*	-10.6	-4.4	-2.6	1.6	105.6*
CCOC(=O)c1oc2ccc(/C=N/O)c(Cl)c2c1C	0.8	104.0*	1.2	6.0	6.9	0.7	16.9
C=C(C)COc1ccc(-c2n[nH]c(C)c2-c2ccc(OC)cc2)c(O)c1	6.7	107.5*	6.7	-4.6	-0.9	13.4	28.8
CC1=CCC[C@@H]2[C@@](C)(CC/C(C)=C/C(=O)O)[C@H](C)CC[C@@]12C	-7.6	98.5*	-16.2	-1.0	1.4	-13.7	112.2*
CN(C)S(=O)(=O)NCC1CCCN(Cc2ccc(-c3ccccc3)cc2)C1 (centres undefined)	9.4	.	-1.1	-2.5	1.5	.	.
CC(C)(C)c1ccc(OCC(=O)NNC(=S)NC(=O)c2ccco2)c(Br)c1	-5.7	.	-12.7	-1.2	-0.9	.	.
CCC(C)[C@@H](NC(=O)OC(C)(C)C)c1nnc(S(=O)(=O)Cc2cccc(C)c2)o1 (some centres undefined)	23.7*	106.2*	7.9	.	.	12.8	107.4*
O=c1ccsc2ccccc12	-7.1	.	.	.	.	.	.

From PubChem BioAssay
